A selection: hits, their analogues and other compounds. The true share with any hit is near 3%.
Ins promoter up: MIN6 insulin promoter up-regulation; MIN6 insulin promoter-GFP reporter, high-content imaging; active compounds read high; z-score at 5 µM; actives 0.3% (n = 190,000);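 active means z-score above 3 at 5 µM with at least 500 cells counted in the well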
BB579 growth dn: chemicals that inhibit yeast BB579 growth in restrictive medium (lifespan-shortening candidates); S. cerevisiae BB579 growth, OD615, 48 h; inhibition, % at 10 µM; actives 0.51% (n = 140,000); AID 804;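 active means inhibition above a set limit, 3 SD over the mean compound inhibition, cut at about 44% in these data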
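System: Saccharomyces cerevisiae DeaD strain BB579, replicative lifespan model yeast | Buffer or medium: Restrictive glucose-based CSMM-D medium | Times: 4 h preincubation and 48 h exposure at 30 °C | Detection: OD615 turbidity measurement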
RAM network inh: yeast RAM network inhibition | actives 1.8% (n = 190,000) | inhibition, % at 50 µM | S. cerevisiae dse1pr::URA3 reporter, 5-FOA growth OD615, 2 d; analog-sensitive cbk1-as2 kinase mutant strain;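 active means inhibition above a set limit, 3 SD over mean compound inhibition, cut at about 8.4% in these data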;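 further: 0% = DMSO-only wells with no growth and 100% = 10 µM 1-NA-PP1 full growth; inhibition rescues growth on 5-FOA so higher OD means more RAM inhibition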
Yeast lifespan up: yeast lifespan extension | S. cerevisiae growth with nicotinamide, OD615; deaD strain in restrictive glucose medium | inhibition of the nicotinamide effect, % at 10 µM | actives 0.68% (n = 130,000) | AID 775;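 active means inhibition above a set limit, placed 3 SD over the median of all compounds, cut at about 26% in these data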;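 further: 0% = nicotinamide-treated wells and 100% = cells grown without nicotinamide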
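assay system = DeaD-strain S. cerevisiae | buffer or medium = restrictive glucose medium | reagent = 1.5 mM nicotinamide | compound = 10 µM single point, 0.25% DMSO | incubation = 48 h compound exposure at 30 °C, humidified | signal = OD615 measurement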
INS promoter inh: TRM-6 insulin promoter activity inhibition | TRM-6 cells (human fetal islet line), insulin promoter-eGFP reporter, imaging; reporter expression induced with tamoxifen | inhibition, % at 2 µM | actives 0.9% (n = 130,000) | AID 1273;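 active means inhibition above the mean plus 3 SD, with well images judged a real hit on visual review, cut at about 60% in these data, passing the limit was not always enough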
* hit, by the source's call; / = not tested or not shown.

SMILES	Ins promoter up	BB579 growth dn	RAM network inh	Yeast lifespan up	INS promoter inh
Cc1cc(C)c2c(N=NN3CCCCC3)[nH]nc2n1	-1	85*	-1	-8	-18
c1ccc2c(c1)NC(c1ccncc1)n1c-2nc2ccccc21 (stereo not given)	/	41	1	-12	78*
Cc1c(N2C(=O)C3C4C=CC(C4)C3C2=O)c(=O)n(-c2ccccc2)n1C (stereo not given)	0.59	/	/	/	/
NC1=NC(=Nc2cccc(S(N)(=O)=O)c2)c2ccccc21	-0.01	/	/	/	/
ClC(Cl)(c1nnnn1-c1ccccc1)c1nnnn1-c1ccccc1	-0.06	-41	-2	50*	-19
O=C(Nc1scc(-c2ccccc2)c1C(=O)O)c1ccco1	0.44	-2	2	42*	-24
CSc1nnc(Cn2c(=O)sc3ccccc32)n1C	0.28	-13	0	-1	/
N=C1C(c2nc(-c3ccc(Br)cc3)cs2)=C(O)CN1NC(=O)c1ccc([N+](=O)[O-])cc1	0.51	/	3	/	-18
COCCN1CSC(=S)N(Cc2ccco2)C1	-0.51	60*	-1	-8	30
O=C(Nc1scc(-c2cccs2)c1C(=O)O)c1cccs1	/	-10	3	35*	50
CCc1ccc(CN(C)C(=O)CCc2nnc(Cc3cccc(C)c3)o2)nc1	-0.19	/	0	/	/
COc1cccc(C(=O)C2CCCN(C(=O)c3cccc(C#CC(C)(C)O)c3)C2)c1 (stereo not given)	0.05	/	1	/	/
O=C(O)CCCCCN1C(=O)/C(=C\c2ccc(-c3ccc(Cl)cc3)o2)SC1=S	4.2*	/	/	/	/
Cc1ccc(Nc2ncccc2C(N)=O)cc1[N+](=O)[O-]	-0.3	-35	2	-4	/
COC1=C(c2ccccc2)C(=O)c2ccccc2C1=O	-1.1	68*	-1	13	/
CCCCCCNc1c([N+](=O)[O-])cc(C)cc1[N+](=O)[O-]	/	/	/	/	-23
CO/N=C\C(=N\Nc1ccc(OC)cc1)C(=O)c1ccccc1	/	-53	5	-12	-9
CC(=O)c1c(C)n(CC(=O)NCc2ccco2)c2ccccc12	-0.21	/	1	/	/
COC(=O)c1ccc(C(=O)OC)c(NC(=O)CCC(=O)O)c1	0.7	-56	1	-9	-71
CC(C)Cn1cnc2c(c(-c3ccccc3)c(-c3ccccc3)n2Cc2ccco2)c1=N	-3.6	-39	2	28*	-29
Cc1oc(C(C)(C)C)cc1C(=O)Nc1cccc(/C=C/C(=O)O)c1	1.4	-48	8.4*	-11	-23
CSc1cccc(NC(=O)COc2cccc3ccccc23)c1	-0.59	-10	4	-2	73*
CCOc1cnn(-c2cc(Oc3ccc(C)cc3)ncn2)c(=O)c1Cl	0.1	-27	1	-11	-12
CC(C)Cc1nnc(NS(=O)(=O)c2ccc(Cl)cc2)s1	0.79	-18	1	26*	/
CCc1nnc(NC(=O)CSc2nc(C)c3c(c2C#N)CCCC3)s1	-0.98	-41	3	-12	85*
SMILES	Ins promoter up	BB579 growth dn	RAM network inh	Yeast lifespan up	INS promoter inh
O=C(N/N=C/c1ccccc1O)C(=O)Nc1ccccn1	/	/	2	/	/
O=C(O)CCCNC(=O)c1cccc(C(=O)NCCCC(=O)O)n1	0.38	-28	1	6	0
COC(=O)C(Cc1ccc(O)cc1)NC(=O)C(CC(=O)OC(C)(C)C)NC(=O)OC(C)(C)C (stereo not given)	-0.65	/	1	/	/
CN(C)c1ccc(/C=C/C=C2/SC(=S)N(c3ccccc3)C2=O)cc1	/	-64	11*	17	-296
COc1ccccc1-n1cc([C@@H]2C[C@H]3CN(c4ccccc4)C(=O)[C@]34CCCN24)cn1	0.24	/	0	/	/
CCCCSc1nc(C)c(C(C)=O)cc1C#N	-0.06	50*	10*	-16	-15
Nc1c(S(=O)(=O)c2ccccc2)c2nc3ccccc3nc2n1C1CC1	-0.01	/	0	/	/
CCOc1ccc(N(CC(=O)Nc2cccc(N(C)S(C)(=O)=O)c2)S(=O)(=O)c2ccccc2)cc1	-0.46	-38	9.6*	-5	-8
N/C(=N\OC(=O)CCn1cccc(C(F)(F)F)c1=O)c1ccc(Cl)cc1	-0.38	/	/	/	/
Cc1ccc(S(=O)(=O)C(C#N)c2nc3ccccc3nc2N2CCC(C)CC2)cc1 (stereo not given)	3.8*	-43	2	11	-7
Cc1sc2ncnc(N/N=C/c3ccccc3O)c2c1C	-2	68*	-1	2	58
COc1ccc(/C=N/OCC(=O)N=Nc2c(O)[nH]c3ccc(Br)cc23)cc1	/	/	2	/	80*
COC(=O)c1cc2occc2n1Cc1nc(-c2cccc(Cl)c2)oc1C	-0.12	-28	11*	11	17
Cc1cc(N)n2ncc(-c3ccc(F)cc3)c2n1	/	-63	1	-16	89*
Cn1nc(C(F)(F)F)c(/C=N/OC(=O)c2ccc(Cl)cc2)c1Cl	/	-30	5	-7	-4
C=CCN1C(=O)C(Cc2ccc(SC(F)F)cc2)SC1=Nc1ccc(C(=O)O)cc1 (stereo not given)	1.4	/	8.7*	/	/
Fc1ccc(-c2csc3ncnc(N4CCc5ccccc5C4)c23)cc1	0.79	-58	9.1*	-2	27
CCCc1cc(-c2n[nH]c(=S)n2C(C)c2ccccc2)cs1 (stereo not given)	-0.82	50*	2	12	30
O=S(=O)(c1ccccc1)N(CC(O)Cn1c2ccccc2c2ccccc21)c1ccccc1 (stereo not given)	-2.1	-31	4	-6	/
COc1cc(N=Nc2cccc(S(N)(=O)=O)c2)c2ccccc2c1N	5.9*	/	/	/	/
CC(=O)c1ccc(NC(=O)C2C3C=CC(C3=C(c3ccccc3)c3ccccc3)C2C(=O)O)cc1 (stereo not given)	-0.96	/	10*	/	0
COc1cc(OC)c(NC(=S)NCc2ccccc2)cc1Cl	0	/	3	/	/
COc1ccc(C2NC(=O)NC(c3ccccc3)=C2c2nc3ccccc3s2)cc1 (stereo not given)	0.23	-41	8.7*	-7	-50
Cn1c2ccccc2c(=O)c2c(=O)n(C3CCCCCC3)c(C3CCCCC3)nc21	-0.48	-9	1	26*	/
CCCn1c2c(c(O)c(C(=O)Nc3ccccn3)c1=O)CCCC2	0.18	/	/	/	/
SMILES	Ins promoter up	BB579 growth dn	RAM network inh	Yeast lifespan up	INS promoter inh
Fc1ccc(N/N=C/c2cccnc2)c(F)c1	0.79	/	1	/	50
Cc1cc(C)c(NC(=O)COC(=O)CSc2ccc(Br)cc2C)c(C)c1	0.31	-44	8	9	-43
O=C(NC(=O)c1ccc(F)cc1F)Nc1ccc(Cl)cc1	-0.82	/	/	/	/
C[N+]1(CCC(=O)c2ccccc2)CCCCC1	0.48	-18	0	6	64*
Cc1ccc(C(CCN(Cc2ccccc2)C(=O)c2ccco2)c2ccco2)cc1 (stereo not given)	-0.24	-29	11*	1	-48
CCOC(=O)CN1CCS(=O)(=O)CC1	-0.76	/	3	/	/
CCC(C)NC(=O)c1ccccc1NC(=O)C1COc2ccccc2O1 (stereo not given)	-0.26	/	8.8*	/	/
Cc1cc(NC(=O)C2CC2)ncc1NC(=O)C12CC3CC(CC(C3)C1)C2	0.74	-31	0	29*	/
O=C(CSCc1ccc(Cl)cc1)Nc1cc([N+](=O)[O-])ccc1O	-0.18	/	6	/	/

Source: PubChem
